Results from ChEMBL document CHEMBL4196119, “Quinoxaline-Based Linear HCV NS3/4A Protease Inhibitors Exhibit Potent Activity against Drug Resistant Variants” (ACS Med Chem Lett, 2018).

Tests used:
[1] = target: Hepatitis C virus serine protease, NS3/NS4A (Hepatitis C virus, UniProt A3EZI9+D2K2A8); assay: Inhibition of wild type HCV genotype 1a NS3/4A protease expressed in Escherichia coli BL21(DE3) using Ac-DE-Dap(QXL 520)-EE-Abu-psi-[COO]AS-C(5-FAMsp)-NH2 as substrate preincubated for 1 hr followed by substrate addition; set-up: species or system Hepatitis C virus subtype 1a
Method in brief: (§1)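 Enzyme inhibition constants (Ki) were determined against GT1a NS3/4A protease in three forms: wild type, R155K and D168A.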

Hepatitis C virus [2] = assay: Selectivity ratio of EC50 for HCV genotype 1b Con1 harboring HCV genotype 1a H77 NS3 D168A mutant infected in human HuH7 cells to EC50 for HCV genotype 1b Con1 harboring HCV genotype 1a H77 wild type NS3 infected in human HuH7 cells; type: functional, Hepacivirus hominis, isolate Con1
[3] = target: Hepatitis C virus serine protease, NS3/NS4A (Hepatitis C virus, UniProt A3EZI9+D2K2A8, R155K); assay: Inhibition of HCV genotype 1a NS3/4A protease R155K mutant expressed in Escherichia coli BL21(DE3) using Ac-DE-Dap(QXL 520)-EE-Abu-psi-[COO]AS-C(5-FAMsp)-NH2 as substrate preincubated for 1 hr followed by substrate addition; set-up: species or system Hepatitis C virus subtype 1a; method in brief: as §1
Hepatitis C virus [4] = assay: Selectivity ratio of EC50 for HCV genotype 1b Con1 harboring HCV genotype 1a H77 NS3 R155K mutant infected in human HuH7 cells to EC50 for HCV genotype 1b Con1 harboring HCV genotype 1a H77 wild type NS3 infected in human HuH7 cells; type: functional, Hepacivirus hominis, isolate Con1
[5] = target: Hepatitis C virus serine protease, NS3/NS4A (Hepatitis C virus, UniProt A3EZI9+D2K2A8, D168A); assay: Inhibition of HCV genotype 1a NS3/4A protease D168A mutant expressed in Escherichia coli BL21(DE3) using Ac-DE-Dap(QXL 520)-EE-Abu-psi-[COO]AS-C(5-FAMsp)-NH2 as substrate preincubated for 1 hr followed by substrate addition; set-up: species or system Hepatitis C virus subtype 1a; method in brief: as §1
Hepatitis C virus [6] = assay: Selectivity ratio of EC50 for HCV genotype 1b Con1 harboring HCV genotype 1a H77 NS3 D168V mutant infected in human HuH7 cells to EC50 for HCV genotype 1b Con1 harboring HCV genotype 1a H77 wild type NS3 infected in human HuH7 cells; type: functional, Hepacivirus hominis, isolate Con1
Hepatitis C virus [7] = assay: Selectivity ratio of EC50 for HCV genotype 1b Con1 harboring HCV genotype 1a H77 NS3 A156T mutant infected in human HuH7 cells to EC50 for HCV genotype 1b Con1 harboring HCV genotype 1a H77 wild type NS3 infected in human HuH7 cells; type: functional, Hepacivirus hominis, isolate Con1
Hepatitis C virus [8] = assay: Antiviral activity against HCV genotype 1b Con1 harboring HCV genotype 1a H77 wild type NS3 infected in human HuH7 cells assessed as inhibition of viral replication after 96 hrs by luciferase reporter gene assay; type: functional, organism-based, Hepacivirus hominis; conditions: isolate Con1, Huh-7, 96 h
Method in brief: (§2)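 Cell-based replicon antiviral assays against wild-type HCV and the R155K, A156T, D168A and D168V variants. Potency was expressed as EC50.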

Hepatitis C virus [9] = assay: Antiviral activity against HCV genotype 1b Con1 harboring HCV genotype 1a H77 NS3 A156T mutant infected in human HuH7 cells assessed as inhibition of viral replication after 96 hrs by luciferase reporter gene assay; type: functional, organism-based, Hepacivirus hominis; conditions: isolate Con1, Huh-7, 96 h; method in brief: as §2
Hepatitis C virus [10] = assay: Antiviral activity against HCV genotype 1b Con1 harboring HCV genotype 1a H77 NS3 D168V mutant infected in human HuH7 cells assessed as inhibition of viral replication after 96 hrs by luciferase reporter gene assay; type: functional, organism-based, Hepacivirus hominis; conditions: isolate Con1, Huh-7, 96 h; method in brief: as §2
Hepatitis C virus [11] = assay: Antiviral activity against HCV genotype 1b Con1 harboring HCV genotype 1a H77 NS3 D168A mutant infected in human HuH7 cells assessed as inhibition of viral replication after 96 hrs by luciferase reporter gene assay; type: functional, organism-based, Hepacivirus hominis; conditions: isolate Con1, Huh-7, 96 h; method in brief: as §2
Hepatitis C virus [12] = assay: Antiviral activity against HCV genotype 1b Con1 harboring HCV genotype 1a H77 NS3 R155K mutant infected in human HuH7 cells assessed as inhibition of viral replication after 96 hrs by luciferase reporter gene assay; type: functional, organism-based, Hepacivirus hominis; conditions: isolate Con1, Huh-7, 96 h; method in brief: as §2

SMILES	Ki [1] [nM]	Ratio EC50 (Hepatitis C virus [2])	Ki [3] [nM]	Ratio EC50 (Hepatitis C virus [4])	Ki [5] [nM]	Ratio EC50 (Hepatitis C virus [6])	Ratio EC50 (Hepatitis C virus [7])	EC50 (Hepatitis C virus [8]) [nM]	EC50 (Hepatitis C virus [9]) [nM]	EC50 (Hepatitis C virus [10]) [nM]	EC50 (Hepatitis C virus [11]) [nM]	EC50 (Hepatitis C virus [12]) [nM]
CCc1nc2ccc(OC)cc2nc1O[C@@H]1C[C@H]2C(=O)N[C@]3(C(=O)NS(=O)(=O)C4CC4)C[C@H]3/C=C\CCCCC[C@H](NC(=O)OC(C)(C)C)C(=O)N2C1	2	19	3.1	5.5	91	28	29					
C=C[C@@H]1C[C@]1(NC(=O)[C@@H]1C[C@@H](Oc2nc3cc(OC)ccc3nc2C(F)(F)F)CN1C(=O)[C@@H](NC(=O)OC1CCCC1)C(C)(C)C)C(=O)NS(=O)(=O)C1(C)CC1	22		22		516							
C=C[C@@H]1C[C@]1(NC(=O)[C@@H]1C[C@@H](Oc2nc3cc(OC)ccc3nc2CC)CN1C(=O)[C@@H](NC(=O)OC1CCCC1)C(C)(C)C)C(=O)NS(=O)(=O)C1CC1	9.8		15		350							
C=C[C@@H]1C[C@]1(NC(=O)[C@@H]1C[C@@H]2CN1C(=O)[C@H](C(C)(C)C)NC(=O)O[C@@H]1C[C@H]1CCCCCc1nc3ccc(OC)cc3nc1O2)C(=O)NS(=O)(=O)C1(C)CC1								0.12	200	5.3	11	1.9
C=C[C@@H]1C[C@]1(NC(=O)[C@@H]1C[C@@H](Oc2nc3cc(OC)ccc3nc2C)CN1C(=O)[C@@H](NC(=O)OC1CCCC1)C(C)(C)C)C(=O)NS(=O)(=O)C1CC1	9.2	10	9.6	4.8	144	15	16	10	164	150	101	48
C=C[C@@H]1C[C@]1(NC(=O)[C@@H]1C[C@@H](Oc2nc3cc(OC)ccc3nc2C(C)C)CN1C(=O)[C@@H](NC(=O)OC1CCCC1)C(C)(C)C)C(=O)NS(=O)(=O)C1(C)CC1	21		43		1000							
C=C[C@@H]1C[C@]1(NC(=O)[C@@H]1C[C@@H](Oc2nc3cc(OC)ccc3nc2C)CN1C(=O)[C@@H](NC(=O)OC(C)(C)C)C(C)(C)C)C(=O)NS(=O)(=O)C1CC1	18		8.5		290							
C=C[C@@H]1C[C@]1(NC(=O)[C@@H]1C[C@@H](Oc2nc3cc(OC)ccc3nc2Cl)CN1C(=O)[C@@H](NC(=O)OC(C)(C)C)C(C)(C)C)C(=O)NS(=O)(=O)C1(C)CC1	6.1	4.8	3.8	1.6	119	1.9	16	6.3	100	12	30	10
C=C[C@@H]1C[C@]1(NC(=O)[C@@H]1C[C@@H](Oc2nc3cc(OC)ccc3nc2CC)CN1C(=O)[C@@H](NC(=O)OC(C)(C)C)C(C)(C)C)C(=O)NS(=O)(=O)C1CC1	19	>21	17	2.1	642	>21	3	24	73	> 500	> 500	50
C=C[C@@H]1C[C@]1(NC(=O)[C@@H]1C[C@@H](Oc2nc3cc(OC)ccc3nc2C(F)(F)F)CN1C(=O)[C@@H](NC(=O)OC(C)(C)C)C(C)(C)C)C(=O)NS(=O)(=O)C1(C)CC1	46		12		513							
C=C[C@@H]1C[C@]1(NC(=O)[C@@H]1C[C@@H](Oc2nc3cc(OC)ccc3nc2Cl)CN1C(=O)[C@@H](NC(=O)OC(C)(C)C)C(C)(C)C)C(=O)NS(=O)(=O)C1CC1	7.8	5.8	2.2	1.5	128	1.8	16	6.6	107	12	38	10
C=C[C@@H]1C[C@]1(NC(=O)[C@@H]1C[C@@H](Oc2nc3cc(OC)ccc3nc2CC)CN1C(=O)[C@@H](NC(=O)OC1CCCC1)C(C)(C)C)C(=O)NS(=O)(=O)C1(C)CC1	6.9		13		145							
C=C[C@@H]1C[C@]1(NC(=O)[C@@H]1C[C@@H](Oc2nc3cc(OC)ccc3nc2Cl)CN1C(=O)[C@@H](NC(=O)OC1CCCC1)C(C)(C)C)C(=O)NS(=O)(=O)C1(C)CC1	3.9	8.1	5.2	8.7	51	7.4	53	3.1	163	23	25	27
C=C[C@@H]1C[C@]1(NC(=O)[C@@H]1C[C@@H](Oc2nc3cc(OC)ccc3nc2C)CN1C(=O)[C@@H](NC(=O)OC(C)(C)C)C(C)(C)C)C(=O)NS(=O)(=O)C1(C)CC1	14		14		265							
C=C[C@@H]1C[C@]1(NC(=O)[C@@H]1C[C@@H](Oc2nc3cc(OC)ccc3nc2C(C)C)CN1C(=O)[C@@H](NC(=O)OC(C)(C)C)C(C)(C)C)C(=O)NS(=O)(=O)C1CC1	32		49		1090							
C=C[C@@H]1C[C@]1(NC(=O)[C@@H]1C[C@@H](Oc2nc3cc(OC)ccc3nc2C(C)C)CN1C(=O)[C@@H](NC(=O)OC(C)(C)C)C(C)(C)C)C(=O)NS(=O)(=O)C1(C)CC1	29		27		1180							
C=C[C@@H]1C[C@]1(NC(=O)[C@@H]1C[C@@H](Oc2nc3cc(OC)ccc3nc2C(F)(F)F)CN1C(=O)[C@@H](NC(=O)OC1CCCC1)C(C)(C)C)C(=O)NS(=O)(=O)C1CC1	34		26		703							
C=C[C@@H]1C[C@]1(NC(=O)[C@@H]1C[C@@H](Oc2nc3cc(OC)ccc3nc2C(F)(F)F)CN1C(=O)[C@@H](NC(=O)OC(C)(C)C)C(C)(C)C)C(=O)NS(=O)(=O)C1CC1	87		24		723							
C=C[C@@H]1C[C@]1(NC(=O)[C@@H]1C[C@@H](Oc2nc3cc(OC)ccc3nc2C)CN1C(=O)[C@@H](NC(=O)OC1CCCC1)C(C)(C)C)C(=O)NS(=O)(=O)C1(C)CC1	7.1	10	10	6.2	140	13	19	4.5	87	59	45	28
C=C[C@@H]1C[C@]1(NC(=O)[C@@H]1C[C@@H](Oc2nc3cc(OC)ccc3nc2C(C)C)CN1C(=O)[C@@H](NC(=O)OC1CCCC1)C(C)(C)C)C(=O)NS(=O)(=O)C1CC1	17		55		985							
C=C[C@@H]1C[C@]1(NC(=O)[C@@H]1C[C@@H](Oc2nc3cc(OC)ccc3nc2CC)CN1C(=O)[C@@H](NC(=O)OC(C)(C)C)C(C)(C)C)C(=O)NS(=O)(=O)C1(C)CC1	16		14		385							
C=C[C@@H]1C[C@]1(NC(=O)[C@@H]1C[C@@H](Oc2nc3cc(OC)ccc3nc2Cl)CN1C(=O)[C@@H](NC(=O)OC1CCCC1)C(C)(C)C)C(=O)NS(=O)(=O)C1CC1	3.8	6.8	4.1	5.4	99	7.3	40	7.4	292	54	50	40
